From PubChem
A selection: hits, their analogues and other compounds. The true share with any hit is near 1.6%.
NR1D1 modulator: modulates human Rev-erb alpha binding to DNA. Rev-erbα–FITC-DNA binding, fluorescence polarization, 90 min. activity, % at 10 µM. 370,000 compounds, 0.79% hits;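 active means activity above about 14%, limit read from the data; passing the limit was not always enough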;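 further: 0% = DMSO wells with 35 nM protein and 100% = DMSO wells with 750 nM protein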
VLA-4 inh: inhibition in a human VLA-4 binding assay. 330,000 compounds, 0.2% hits. VLA-4 expressing cells, ligand binding flow cytometry. AID 2557. inhibition, % (about 7 µM as worked out from the volumes in the protocol). P13612; in the data active means inhibition above about 50%
Target sequence (P13612 whole entry, looked up): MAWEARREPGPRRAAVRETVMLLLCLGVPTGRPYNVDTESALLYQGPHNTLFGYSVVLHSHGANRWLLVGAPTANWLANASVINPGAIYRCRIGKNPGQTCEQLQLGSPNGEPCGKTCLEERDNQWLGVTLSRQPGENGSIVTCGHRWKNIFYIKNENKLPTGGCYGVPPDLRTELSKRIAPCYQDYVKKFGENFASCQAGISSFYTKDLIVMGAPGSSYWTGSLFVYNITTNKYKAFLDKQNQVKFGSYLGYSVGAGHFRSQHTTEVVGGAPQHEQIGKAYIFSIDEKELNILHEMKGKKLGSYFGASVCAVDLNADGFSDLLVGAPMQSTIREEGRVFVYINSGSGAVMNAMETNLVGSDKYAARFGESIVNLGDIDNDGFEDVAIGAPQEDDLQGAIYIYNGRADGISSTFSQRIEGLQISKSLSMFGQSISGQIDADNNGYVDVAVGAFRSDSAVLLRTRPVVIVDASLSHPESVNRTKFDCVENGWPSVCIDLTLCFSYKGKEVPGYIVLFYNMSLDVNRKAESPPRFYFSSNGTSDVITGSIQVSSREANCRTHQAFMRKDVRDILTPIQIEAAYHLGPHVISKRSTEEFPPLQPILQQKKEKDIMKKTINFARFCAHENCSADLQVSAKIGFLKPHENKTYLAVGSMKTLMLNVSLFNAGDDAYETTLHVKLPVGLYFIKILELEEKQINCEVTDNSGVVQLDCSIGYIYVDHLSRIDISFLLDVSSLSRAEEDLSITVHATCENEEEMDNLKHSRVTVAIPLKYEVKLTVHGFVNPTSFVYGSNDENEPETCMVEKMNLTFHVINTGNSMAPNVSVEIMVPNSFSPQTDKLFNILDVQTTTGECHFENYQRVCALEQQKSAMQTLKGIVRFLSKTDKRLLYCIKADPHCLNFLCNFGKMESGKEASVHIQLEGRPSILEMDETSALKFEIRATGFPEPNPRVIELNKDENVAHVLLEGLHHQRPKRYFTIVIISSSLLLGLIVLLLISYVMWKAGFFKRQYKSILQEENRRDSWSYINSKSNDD
PG9 Ab binder: small molecules binding HIV-1 gp120 antibody PG9. TR-FRET gp120-PG9 antibody binding. inhibition, % at 6.7 µM. AID 624416. 360,000 compounds, 0.43% hits; in the data active means inhibition above about 8.5%
NR2E3 ag-1: agonists of human NR2E3 nuclear receptor | Q9Y5X4 | 360,000 compounds, 0.35% hits | inhibition of corepressor binding, % at 3.98 µM | AID 602229 | CHO-S Gal4-NCOR/VP16-NR2E3 two-hybrid, luciferase;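 active means inhibition above the mean of all tested compounds plus 3 SD, cut at about 70% in these data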;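 further: 0% = DMSO with NR2E3 transfected cells and 100% = cells lacking NR2E3 construct; higher means lower luciferase signal from less NR2E3 corepressor binding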
NR2E3 ag-2: agonists of human nuclear receptor NR2E3. Q9Y5X4. GST-NR2E3/biotin-RetCOR TR-FRET, 1536-well. inhibition of corepressor binding, % at 4.78 µM. 320,000 compounds, 0.12% hits. AID 2300;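 active means percent inhibition above the cutoff of mean plus 3 SD of all tested compounds, set per screening campaign, cut at about 20% in these data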;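 further: 0% = DMSO wells and 100% = biotin wells as full block of FRET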
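Material: NR2E3–RetCOR corepressor complex | Quantity: 1.35 nM GST-tagged NR2E3 final | Schedule: 5 h at 4 °C | Replication: Singlicate compound wells | Reagent: RetCOR corepressor, biotinylated, 7 nM | Controls: Biotin wells as high control, 0.6% DMSO wells as low control | Signal: TR-FRET, Eu(K)-anti-GST donor, streptavidin-D2 acceptor, ex 340, em 617/671 nm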
PG9 bind confirm: confirmation of small molecules binding HIV-1 gp120 antibody PG9. shares compounds with PG9 Ab binder. TR-FRET PG9 antibody binding, biochemical. inhibition, % at 6.7 µM. 1,500 compounds, 90% hits. AID 651571; in the data active means inhibition above about 9%
PGV04 Ab binding: binds control antibody PGV04 in PG9 binder counter-screen; shares compounds with PG9 Ab binder; TR-FRET PGV04 antibody-gp120 binding, biochemical; inhibition, % at 6.7 µM; 1,500 compounds, 95% hits; in the data active means inhibition above about 9.5%
PG9 binder DR: small molecules binding HIV-1 gp120 antibody PG9; TR-FRET PG9 antibody-gp120 binding inhibition; shares compounds with PG9 Ab binder; AID 651848; 95 tested, under 10 active; IC50, µM; in the data active means IC50 below about 10 µM
PGV04 DR counter: PGV04 binding, dose response counter-screen. shares compounds with PG9 Ab binder. TR-FRET binding to control antibody PGV04. IC50, µM. 95 compounds, 20% hits
PG126 DR counter: binds control antibody PG126 in PG9 counter-screen; shares compounds with PG9 Ab binder; TR-FRET binding to antibody PG126, counterscreen; IC50, µM; 95 compounds, 20% hits; AID 651939
The depositor's hits bear a star; i = inactive; . = no result shown. Unless noted, no stated cut-off is given here; in the data, active means IC50 below about 9 µM; inactive means the rest.

SMILES | NR1D1 modulator | VLA-4 inh | PG9 Ab binder | NR2E3 ag-1 | NR2E3 ag-2 | PG9 bind confirm | PGV04 Ab binding | others
O=C(Cn1nnc2c(cnn2-c2ccc(F)cc2)c1=O)Nc1ccccc1C(F)(F)F | 17.2 | 4.4 | 11.0* | -3.2 | 2.0 | 14.1* | 20.4*
COc1ccc2c(C)cc(=S)[nH]c2c1 | -2.9 | . | 19.1* | -10.6 | . | 8.6* | 9.5*
CCCc1nc2ccccc2c(=O)n1CC(=O)c1ccc(OC)cc1 | 1.9 | -4.0 | 10.0* | 7.7 | -1.1 | 10.8* | 15.1*
C[C@H](NC(=O)C[C@@H]1CC[C@H]2[C@@H](COC[C@H](O)CN2Cc2ccc(C(F)(F)F)cc2)O1)c1ccccc1 | 1.4 | . | 8.8* | . | . | 14.0* | 18.7*
COc1ccc2cc(-c3[nH]ncc3CN3C[C@@H]4CCC[C@H]3C4)ccc2c1 | 2.7 | -0.5 | 0.6 | -15.5 | 3.1 | . | .
COc1cccc(CN2CCC(Oc3ccc(C(=O)N4CCCCC4)cc3)CC2)c1O | 7.5 | -15.4 | -2.1 | -18.4 | -1.2 | . | .
CCCC(=O)NC(c1cccs1)c1cc([N+](=O)[O-])c2cccnc2c1O (stereo not drawn) | 9.1 | 19.7 | -3.0 | 16.5 | -1.6 | . | .
COc1ccc2oc(=O)c(C(=O)NCc3ccc(C)cc3)cc2c1 | 3.5 | 3.2 | 8.8* | -0.8 | -2.8 | 16.0* | 23.9*
O=C(COC(=O)c1ccc2c(c1)OCCO2)NCCc1ccc(F)cc1 | 2.3 | 18.6 | 0.7 | -2.9 | . | . | .
Cc1ccc(C2/C(=C(\O)c3ccc4c(c3)OCCO4)C(=O)C(=O)N2CC2CCCO2)cc1 (stereo not drawn) | 7.6 | -18.7 | 9.7* | 4.9 | . | 19.7* | 22.4*
O=C(CCCn1c(=S)[nH]c2cc3c(cc2c1=O)OCO3)N1CCN(c2ccc(Cl)cc2)CC1 | 20.5 | -9.7 | 4.0 | 3.4 | 2.1 | . | .
COc1cccc(OCc2nn3c(=O)c(-c4ccccc4)nnc3s2)c1 | 17.7 | -10.6 | 12.3* | -32.9 | . | 19.4* | 34.5*
CCOc1ccccc1-c1n[nH]c(=S)o1 | -3.2 | -5.2 | 10.6* | -8.4 | 6.1 | 13.7* | 19.2*
Nc1nc(=O)n([C@@H]2CS[C@@H](CO)O2)cc1F | 0.3 | . | . | . | . | . | .
CN(CC(=O)Nc1cccc(F)c1)C(=O)c1ccc(-c2cccc(C(F)(F)F)c2)o1 | -1.2 | 9.9 | -1.9 | -13.4 | -0.9 | . | .
CCOc1ccc(NC(=O)Nc2nc3ccc(S(C)(=O)=O)cc3s2)cc1 | 10.4 | 9.9 | 13.7* | -7.5 | . | 19.1* | 22.3*
CCc1c(C)nc2ccc(Br)cc2c1Cl | 4.1 | 13.1 | 9.3* | -26.4 | 0.2 | 24.1* | 25.8*
CCC[C@H]1[C@@H](OC(=O)NCc2ccc(OC)cc2)CC[C@@]23CCCN2C(=O)CCC[C@@H]13 | -2.1 | . | . | . | . | . | .
C=CCN1C(=O)[C@@H](CC(=O)NCCCCc2ccccc2)[C@]2(C(=O)OC)CCCCC=C12 | 3.3 | . | . | . | . | . | .
O=C1C(=O)N(CCN2CCOCC2)C(c2ccccc2)/C1=C(\O)c1ccc2c(c1)OCCO2 (stereo not drawn) | -5.7 | 8.9 | 15.2* | -12.4 | 10.7 | 20.8* | 23.0*
CCOC(=O)C1CCN(C(=O)c2ccc(N(C)S(C)(=O)=O)cc2)CC1 | -4.4 | -10.4 | 0.1 | -4.3 | 1.3 | . | .
Cc1cc(C(=O)NC2CCCc3c2cnn3-c2cccc(C)c2C)no1 (stereo not drawn) | -1.4 | 17.8 | -0.2 | 12.5 | -0.7 | . | .
CCN(CC)S(=O)(=O)c1ccc(C(=O)NNC(=O)c2csc(N3CCOCC3)n2)cc1 | -0.9 | -0.3 | 2.6 | 1.1 | -0.9 | . | .
O=C(CCc1nc2ccccc2c(=O)[nH]1)OCc1ccc(-c2ccccc2)cc1 | 15.9 | -17.3 | 9.3* | -19.0 | -0.4 | 17.4* | 24.0*
CCOC(=O)c1sc(=NC(=O)c2ccccc2Br)n(C)c1C | 7.6 | 11.9 | 14.8* | -158.8 | 3.0 | 21.9* | 44.5*
SMILES | NR1D1 modulator | VLA-4 inh | PG9 Ab binder | NR2E3 ag-1 | NR2E3 ag-2 | PG9 bind confirm | PGV04 Ab binding | others
C[C@H](CO)N1C[C@H](C)[C@@H](CN(C)C(=O)Nc2ccc(C(C)(C)C)cc2)OCc2cn(nn2)CCCC1=O | 3.3 | . | -0.8 | . | . | . | .
COc1cccc(-c2nnc(NC(=O)Cc3cccs3)s2)c1 | 16.2 | 11.2 | 12.7* | -12.8 | -11.5 | 18.3* | 38.9*
COC(=O)c1ccccc1NC(=O)COc1ccc2c(c1)OCO2 | 10.5 | -27.2 | 9.2* | -22.5 | 5.4 | 5.9 | 7.3
CCOc1ccc(NC(=O)COC(=O)c2ccc3c(c2)OCCO3)cc1 | 3.9 | 29.6 | 53.9* | 20.7 | 1.4 | 48.3* | 60.1*
O=C1c2[nH]nc(-c3ccccc3O)c2C(c2cccc(Cl)c2)N1CC1CCCO1 (stereo not drawn) | -0.3 | 1.6 | 8.6* | 25.8 | 1.7 | 25.3* | 18.9* | PG9 binder DR=>67;PGV04 DR counter=>67;PG126 DR counter=>67
CC1(C(=O)Nc2ccc3c(c2)OCCO3)CN(S(C)(=O)=O)CC(=O)N1CC(F)(F)F (stereo not drawn) | 2.0 | . | -1.2 | . | . | . | .
COc1ccc(CC(=O)Nc2ccc(N3CCN(c4ccc(OC)cc4)CC3)c(C#N)c2)cc1 | 8.2 | 22.6 | 9.1* | -14.8 | 1.9 | 17.5* | 24.0*
COc1ccccc1NC(=O)C1CCCN(S(=O)(=O)c2ccc3[nH]c(=O)ccc3c2)C1 (stereo not drawn) | -2.1 | 48.6 | -0.1 | -26.2 | 1.2 | . | .
Cc1ccc(OCC(=O)NC(=S)Nc2ccc3c4c(cccc24)CC3)cc1 | 11.5 | 10.0 | 0.5 | -8.9 | 5.7 | . | .
Cc1ccccc1NC(=O)CCC(=O)OCC(=O)c1ccc(-c2ccccc2)cc1 | 0.1 | -4.5 | 12.9* | -5.0 | -0.6 | 13.1* | 23.9*
O=C(COC(=O)c1ccccc1NC(=O)c1ccco1)Nc1ccc2c(c1)OCO2 | -0.9 | -4.9 | 11.4* | 3.5 | 0.3 | 9.2* | 11.9*
COc1cc(OC)cc(-c2c(Sc3ccccc3)c3cc(-c4ccc(OC)c(OC)c4)ccc3n2C)c1 | 13.6 | . | 18.9* | -4.0 | . | 33.7* | 19.1* | PG9 binder DR=i;PGV04 DR counter=i;PG126 DR counter=i
Cc1csc(NC(=O)COc2ccc3c(C)cc(=O)oc3c2)n1 | -8.2 | 7.0 | 15.4* | -14.6 | -42.1 | 20.5* | 29.7*
